Only a selection was taken, and hits are over-represented in it overall.
INS promoter act: activators of insulin promoter-driven GFP, primary screen, imaging, TRM-6 cells (human fetal islet line), eGFP reporter, cell count; plate-scaled: unstimulated 0, stimulated control 100; activation, % at 2 µM; 130,000 tested, 0.81% active;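 active = activation at 2 µM above a set limit, confirmed on inspection of the cell images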;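 also: share of cells whose green reporter signal exceeds an intensity cutoff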
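Assay system: TRM-6 human fetal islet cells, insulin promoter–eGFP reporter; Also added: 0.75 µM tamoxifen as reporter inducer; Schedule: 15 h tamoxifen pre-treatment, 48 h compound treatment at 37 °C; Signal: fixed-cell fluorescence microscopy, eGFP plus Hoechst; Read-out: percent activation from GFP-positive cell fraction; Control set: stimulated and unstimulated wells.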
* = called active by the depositor.

SMILES | INS promoter act
O=C(CSc1nnc(-c2cccs2)o1)NCC1CN(Cc2ccccc2)CCO1 (centres undefined) | 76*
CCOC(=O)c1nnn(-c2nonc2N)c1-c1ccc(F)cc1 | 0
CCOC(=O)c1ccccc1NC(=O)CN(c1ccc(OCC)cc1)S(C)(=O)=O | 387*
O=C(Nc1c2c(nc3ccccc13)CCCC2)c1cccc([N+](=O)[O-])c1 | 380*
O=C(NCc1ccccc1)c1ccc(N2C(=O)C3CCCCC3C2=O)cc1 (centres undefined) | -5
CCCCC(CC(O)COCCC)C(=O)NN (centres undefined) | -8
O=C1CC(C(=O)Nc2cccc(F)c2)n2ncnc2N1 (centres undefined) | 9
CCC(=O)N1CCN(c2ccc(NC(=O)c3ccc(-c4ccccc4)cc3)cc2)CC1 | -3
O=C(c1ccccc1)c1c2c(cc3sc4ccccc4[n+]13)-c1cccc3cccc-2c13 | 233*
COc1cccc(OC)c1C(=O)OCC(=O)NCC(C)C | 0
CCCCOC(=O)c1ccc(NC(=O)CSc2nnnn2C)cc1 | 7
O=C(CCCCl)NC(=S)Nc1cc(C(F)(F)F)ccc1N1CCOCC1 | -2
CCN(CC)CCn1c(OC)cc(=O)[nH]c1=O | 500*
Cc1cccc(N2CCN(c3nc4ccc(Cl)cc4n4cnnc34)CC2)c1C | -2
C/C(=N\OCC(=O)N/N=C/c1ccccc1)c1cccs1 | -9
O=C(CO/N=C/c1cccc([N+](=O)[O-])c1)NC1CCCCCC1 | 450*
CN(CC(=O)NCc1ccccn1)S(=O)(=O)c1ccc2ccccc2c1 | 0
CCN(Cc1nc2ccccc2c(=O)[nH]1)Cc1cc(=O)oc2cc(OC)ccc12 | -9
Cc1cccc(N2C(S)=C(C#N)C(=O)NC23CCCCC3)c1 | 0
O=C(O)c1ccccc1C(=O)c1ccc(Br)s1 | 2
COC(=O)c1ccccc1OCCCN(C)C | -10
O=C(Nc1nc2ccccc2s1)C1CC(=O)N(c2ccc(Br)cc2)C1 (centres undefined) | -67
Oc1ccc(CN2CCCCC2)c2cccnc12 | 389
COc1ccc2cc(Br)ccc2c1CC(=O)NC(C)(C)C | 0
Cn1c(N=NC(=O)c2ccccc2)c(O)c2ccccc21 | -4
SMILES | INS promoter act
Oc1ccc(C2C(c3ccccc3)=NN=C(c3ccc(Cl)cc3)N2O)c(O)c1 (centres undefined) | -6
CCCNC(=O)c1cc2nc(-c3ccccc3)cc(C(F)(F)F)n2n1 | 0
CCn1cc(C(=O)OCC(=O)NCc2ccccc2Cl)c(=O)c2ccc(C)nc21 | 8
Cc1ccccc1NC(=O)c1cccc(C(F)(F)F)c1 | -9
Cc1ccccc1N1CC(C(=O)O)CC1=O (centres undefined) | -3
CC(=O)Nc1ccc(Oc2ncccn2)c(Cl)c1 | -9
O=C1CCCC2=C1C(c1ccccc1)CC(=O)N2c1ccccc1 (centres undefined) | 182*
Cc1ccccc1NC(=O)COC(=O)Cc1ccsc1 | -10
CN(C)CCCn1c(NCc2ccc3c(c2)OCO3)nc2ccccc21 | -7
O=C(COc1ccc(C(=O)c2ccccc2)cc1)NCC(=O)Nc1ccccc1Br | 3
CC(=O)Nc1ccc(Nc2cc(C)nc3c(-c4ccccc4)cnn23)cc1 | -75
COc1ccc(CNC(=O)Cn2nnc(-c3ccc(NC(=O)C4CCCCC4)cc3)n2)cc1 | 4
C=CCn1c(CCNC(=O)c2cccs2)nnc1SCC(=O)Nc1cccc(Cl)c1C | 4
O=C(CN(C(=O)CSc1nc2ccccc2o1)c1ccccc1F)NC1CCCCC1 | -3
CC(C)(C)NC(=O)CSc1nnc(-c2ccncc2)o1 | 192
Cc1ccc(N2C(=O)N(Cc3ccccc3C)c3ccccc3S2(=O)=O)cc1 | 0
N#CC(=C1CCCC1)c1nc(-c2ccccc2)cs1 | 3
OCC1(Cc2ccccc2)CCCN(Cc2cnn(-c3ccccc3)c2)C1 (centres undefined) | 6
CCOc1cc(NC(=S)NCCc2ccccc2)c(OCC)cc1NC(C)=O | 0
O=c1cc(NCCc2ccccc2)c2ccccc2o1 | 133
O=c1cc(CS(=O)(=O)c2ccccc2)nc(-c2ccncc2)[nH]1 | 331*
O=C(O[C@@H]1OC2COC(=O)c3cc(O)c(O)c(O)c3-c3c(cc(O)c(O)c3O)C(=O)O[C@@H]([C@H]1O)[C@@H]2O)c1cc(O)c(O)c(O)c1 | 5
COc1cc2c(cc1NC(=O)CSc1cccc[n+]1[O-])oc1ccccc12 | 0
Cc1ccc(CCNC(=O)C2CCN(S(=O)(=O)c3cccc4nsnc34)CC2)cc1 | 7
CCOc1ccccc1C(=O)N[C@H](C(=O)OCc1cc([N+](=O)[O-])cc2c1OCOC2)C(C)C | -3
SMILES | INS promoter act
Cc1cccn2c(=O)c(C=NCCO)c(NCc3ccco3)nc12 | 9
CCOC(=O)N1CC=C2C(C#N)=C(N)C(C#N)(C#N)[C@H](c3ccccc3OCC)[C@H]2C1 | -9
Cc1ccc(CN2CCN(C(=O)c3ccco3)CC2)cc1 | 422*
Cc1ccc(S(=O)(=O)NCC(=O)OCC(=O)Nc2cccc(S(=O)(=O)NC3=NCCCCC3)c2)cc1 | -78
Cc1nn(-c2ccccc2)c(C)c1/C=N/NC(=O)CSc1nnc(SCc2ccccc2Cl)s1 | 167
CCCNS(=O)(=O)c1cccc(C(=O)NC2CCCc3ccccc32)c1 (centres undefined) | 4
CC(=O)c1cnc2cc(-c3cccc(Br)c3)nn2c1C | 7
CC(=NCCCNC1CCCCC1)C1=C(O)CC(C)(C)CC1=O | 89*
O=C(NC1CCCCC1)c1cc([N+](=O)[O-])[nH]n1 | 0
COc1cc2c(cc1NC(=O)CSCC(=O)O)oc1ccccc12 | -7
COc1ccc(CNC(=O)c2nnn(-c3cccc(C(F)(F)F)c3)c2N)cc1 | 0
Cc1cc(O)ccc1N=Cc1c(C(F)(F)F)[nH][nH]c1=O | -6
Cc1nn(-c2ccccc2)c(C)c1NC(=O)COc1ccc(F)cc1Cl | 8
CCN(CC)CC#CCC(C)(c1ccccc1)c1ccccc1 | 8
Cc1cc(C)n(-c2nc3ccccc3nc2N2CCN(C(=O)c3ccc(Cl)cc3)CC2)n1 | -5
Cc1csc(NC(=O)C2CCN(S(=O)(=O)c3ccccc3F)CC2)n1 | 111
O=C(CN1C(=O)NC2(CCCCC2)C1=O)NC1CCCc2ccccc21 (centres undefined) | -3
CSc1ccc(S(=O)(=O)Nc2ccc(F)cc2)cc1 | 420*
Cc1ccc(C2C(C#N)=C(N)SC(N)=C2C#N)c(C)c1 | -4
Nc1nc(C(F)(F)F)c(Br)c(=O)n1N | 2
O=C(COc1ccc(Cl)cc1Cl)Nc1c(-c2cccs2)nc2ccccn12 | -6
Cc1cc(C)cc(N(CC(=O)N2CCOCC2)S(=O)(=O)c2ccccc2)c1 | 72
CCCCn1c(N)c(N(CC)C(=O)c2cccc(OC)c2)c(=O)[nH]c1=O | -8
CC(C)CNC(=O)NC(=O)COC(=O)c1cc(F)cc(F)c1 | 333*
O=C(CN1CCN(S(=O)(=O)c2ccc(Br)cc2)CC1)Nc1ccc(F)cc1F | 136*
SMILES | INS promoter act
C=CCc1cccc(CNc2nc3ccccc3n2CCN2CCOCC2)c1O | 169
COC(=O)c1c(NC(=O)c2nn(C)cc2Cl)sc2c1CCCC2 | 3
CN1/C(=C\C(=O)C(F)F)C(C)(C)c2ccccc21 | 5
N#C/C(=C/c1ccncc1)c1nc2ccccc2s1 | 128
CCCC(C)C(=O)NCc1ccc2c(c1)OCO2 (centres undefined) | 3
C=CCn1c(CNC(=O)c2cccs2)nnc1SCC(=O)c1ccc(Br)cc1 | 92*
CCn1c(=O)n(CC(=O)Nc2cc(OC)ccc2OC)c(=O)c2ccccc21 | 600*
